pEC50: −log10 of the molar value. Calls of active or inactive are those of the source. No cut-off for these calls is given here.
Tests used:
[1] = biological target: T1, Transient receptor potential cation channel subfamily V member 1 (Rattus norvegicus, UniProt O35433); experiment: Agonist activity at TRPV1 in rat isolated mesenteric arteries assessed as vasorelaxation of phenylephrine-induced contraction; type: tissue-based, Artery
In short: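 Indomethacin 10 μM and Nω-nitro-L-arginine 100 μM were present throughout. Segments were precontracted with phenylephrine and exposed to conjugate concentrations. pEC₅₀ taken at half-maximal relaxation; mean ± SEM, n = animals.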

[2] = biological target: T1, Transient receptor potential cation channel subfamily V member 1; experiment: Agonist activity at TRPV1 in rat isolated mesenteric arteries assessed as vasorelaxation of phenylephrine-induced contraction in presence of TRPV1 antagonist capsazepine; type: tissue-based, Artery
In short: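 Segments from male Wistar rats (200–250 g) were bathed in pH 7.4 physiological salt solution at 37 °C, gassed 95% O₂/5% CO₂, with indomethacin 10 μM and Nω-nitro-L-arginine 100 μM present. After phenylephrine precontraction, conjugate concentration–relaxation curves were run in the presence of capsazepine 3 μM. pEC₅₀ is the negative log molar concentration giving half-maximal relaxation; mean ± SEM, n = animals.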

[3] = biological target: T2, Fatty-acid amide hydrolase 1 (Mus musculus, UniProt O08914); experiment: Substrate activity at FAAH in FAAH+/+ mouse brain assessed as N-arachidonoyl conjugate level per g protein at 0.1 mM measured after 20 mins by LC-MS/MS analysis; type: ADME, tissue-based; settings: 100 µM
T2 sequence (O08914 whole entry): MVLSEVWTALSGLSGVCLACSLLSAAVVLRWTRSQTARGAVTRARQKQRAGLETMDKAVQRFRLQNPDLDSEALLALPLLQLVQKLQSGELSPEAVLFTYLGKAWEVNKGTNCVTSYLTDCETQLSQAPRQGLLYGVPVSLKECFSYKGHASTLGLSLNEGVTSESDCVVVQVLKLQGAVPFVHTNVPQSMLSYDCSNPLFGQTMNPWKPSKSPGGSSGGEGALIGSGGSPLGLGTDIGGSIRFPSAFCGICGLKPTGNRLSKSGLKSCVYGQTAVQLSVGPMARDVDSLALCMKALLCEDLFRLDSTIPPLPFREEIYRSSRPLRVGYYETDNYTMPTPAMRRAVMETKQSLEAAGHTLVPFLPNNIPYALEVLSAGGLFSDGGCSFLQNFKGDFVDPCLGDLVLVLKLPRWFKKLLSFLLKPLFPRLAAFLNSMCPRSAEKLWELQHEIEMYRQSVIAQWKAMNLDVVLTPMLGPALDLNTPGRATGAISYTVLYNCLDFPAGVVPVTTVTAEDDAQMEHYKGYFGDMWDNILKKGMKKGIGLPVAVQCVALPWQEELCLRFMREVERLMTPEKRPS
In short: (§1)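 Brains from FAAH+/+ or FAAH-/- mice were homogenized in ice-cold 10 mM Tris with 1 mM EDTA and 0.3 mM ascorbic acid. Aliquots were incubated with 0.1 mM primary amine for 20 min at 37 °C with stirring. Reactions were stopped with cold acetone containing AM404-d4 internal standard, and conjugates were measured by LC-MS/MS. n = 5–7.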

[4] = Prodrug conversion in FAAH-/- mouse brain assessed as N-arachidonoyl conjugate level per g protein at 0.1 mM measured after 20 mins by LC-MS/MS analysis; type: ADME, tissue-based; settings: in vitro, 100 µM; in short: as §1
[5] = Prodrug conversion in FAAH+/+ mouse brain assessed as N-arachidonoyl conjugate level per g protein at 300 mg/kg, ip measured after 20 mins by LC-MS/MS analysis; type: ADME, organism-based; settings: in vivo
In short: (§2)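 FAAH+/+ and FAAH-/- mice (both sexes) received the primary amine i.p. in saline (sometimes with 5% DMSO). Brains were collected 20 min later, frozen, and homogenized in Tris/EDTA/ascorbate with 10 μM MAFP. N-arachidonoyl conjugates were quantified by positive-ion LC-MS/MS and normalized to protein.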

[6] = Prodrug conversion in FAAH-/- mouse brain assessed as N-arachidonoyl conjugate level per g protein at 300 mg/kg, ip measured after 20 mins by LC-MS/MS analysis; type: ADME, organism-based; settings: in vivo; in short: as §2
[7] = Hepatotoxicity in C57BL/6 mouse assessed as change in ALT level at 300 mg/kg, ip measured after 12 hrs; type: toxicity, organism-based; settings: in vivo
In short: (§3)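 Male C57BL/6 mice (8 weeks) were fasted 12–16 h, then given 300 mg kg⁻¹ i.p. in saline. At 12 h, blood was taken for serum ALT/AST (automated analyser). The left medial liver lobe was fixed in 4% formaldehyde, cryosectioned at 10 μm and stained with H&E. The ALT/AST ratio was tested against 1. Mean ± SEM, n = 6–7.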

[8] = Hepatotoxicity in C57BL/6 mouse assessed as centrilobular necrosis at 300 mg/kg, ip measured after 12 hrs by H and E staining based microscopic analysis; type: toxicity, organism-based; settings: in vivo; in short: as §3
[9] = Prodrug conversion in FAAH+/+ mouse brain assessed as N-arachidonoyl conjugate level per g protein at 100 mg/kg, ip measured after 20 mins by LC-MS/MS analysis; type: ADME, organism-based; design: unit: pmol/g protein; settings: in vivo; in short: as §2
[10] = Prodrug conversion in FAAH-/- mouse brain assessed as N-arachidonoyl conjugate level per g protein at 100 mg/kg, ip measured after 20 mins by LC-MS/MS analysis; type: ADME, organism-based; design: unit: pmol/g protein; settings: in vivo; in short: as §2
[11] = system: Mus musculus; experiment: Antinociceptive activity in ip dosed C57BL/6 mouse assessed as reduction in licking time during first phase treated for 10 mins and measured for 5 mins by formalin test; type: functional, organism-based; settings: dose 25-100 mg/kg, time 15.0 min
In short: (§4)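 Male C57BL/6 mice, 8 weeks old, randomized in equal blocks (5–10 per group), observer blinded. The test amine or vehicle was given i.p. 10 min before intraplantar 2.5% formalin (25 μl/mouse). Time spent biting/licking the injected paw was recorded in phase I (0–5 min) and phase II (15–40 min). Mean ± SEM, n = 5–6.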

[12] = system: Mus musculus; experiment: Antinociceptive activity in ip dosed C57BL/6 mouse assessed as reduction in licking time during second phase treated for 10 mins and measured for 15 to 40 mins by formalin test; type: functional, organism-based; settings: dose 25-100 mg/kg, time 50.0 min; in short: as §4
[13] = Effect on locomotor activity in C57BL/6 mouse assessed as change in latency to fall at 50 to 75 mg/kg, ip treated for 10 mins measured up to 60 mins by rotarod test; type: ADME, organism-based; settings: in vivo, 1 h, dose 50-75 mg/kg
In short: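 Male C57BL/6 mice were first trained on a rotarod at a constant 4 rpm in 1-min sessions. At various times after i.p. dosing, the drum was accelerated from 4 to 40 rpm over 5 min and the latency to fall was recorded.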

[14] = system: Mus musculus; experiment: Antinociceptive activity in C57BL/6 mouse assessed as reduction in licking time during second phase at 50 mg/kg, ip treated for 10 mins and measured for 15 to 40 mins in presence of FAAH inhibitor URB937 by formalin test; type: functional, organism-based; settings: time 50.0 min
In short: (§5)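 Male C57BL/6 mice, 8 weeks old. URB937 (5 μg in 5 μl) or capsazepine (10 μg in 5 μl) was given i.c.v. under brief isoflurane, 2 mm deep, 5 min before the i.p. test amine. Formalin 2.5% (25 μl) was injected intraplantar 10 min after dosing. Paw biting/licking time was scored in phase I (0–5 min) and phase II (15–40 min) by a blinded observer. Mean ± SEM, n = 8–14.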

[15] = system: Mus musculus; experiment: Antinociceptive activity in C57BL/6 mouse assessed as reduction in licking time during second phase at 50 mg/kg, ip treated for 10 mins and measured for 15 to 40 mins in presence of TRPV1 antagonist capsazepine by formalin test; type: functional, organism-based; settings: time 50.0 min; in short: as §5
[16] = system: Mus musculus; experiment: Antinociceptive activity in C57BL/6 mouse assessed as reduction in licking time during first phase at 50 mg/kg, ip treated for 10 mins and measured for 5 mins in presence of FAAH inhibitor URB937 by formalin test; type: functional, organism-based; settings: time 15.0 min; in short: as §5
[17] = system: Mus musculus; experiment: Antinociceptive activity in C57BL/6 mouse assessed as reduction in licking time during first phase at 50 mg/kg, ip treated for 10 mins and measured for 5 mins in presence of TRPV1 antagonist capsazepine by formalin test; type: functional, organism-based; settings: time 15.0 min; in short: as §5

T1 sequence (O35433 whole entry): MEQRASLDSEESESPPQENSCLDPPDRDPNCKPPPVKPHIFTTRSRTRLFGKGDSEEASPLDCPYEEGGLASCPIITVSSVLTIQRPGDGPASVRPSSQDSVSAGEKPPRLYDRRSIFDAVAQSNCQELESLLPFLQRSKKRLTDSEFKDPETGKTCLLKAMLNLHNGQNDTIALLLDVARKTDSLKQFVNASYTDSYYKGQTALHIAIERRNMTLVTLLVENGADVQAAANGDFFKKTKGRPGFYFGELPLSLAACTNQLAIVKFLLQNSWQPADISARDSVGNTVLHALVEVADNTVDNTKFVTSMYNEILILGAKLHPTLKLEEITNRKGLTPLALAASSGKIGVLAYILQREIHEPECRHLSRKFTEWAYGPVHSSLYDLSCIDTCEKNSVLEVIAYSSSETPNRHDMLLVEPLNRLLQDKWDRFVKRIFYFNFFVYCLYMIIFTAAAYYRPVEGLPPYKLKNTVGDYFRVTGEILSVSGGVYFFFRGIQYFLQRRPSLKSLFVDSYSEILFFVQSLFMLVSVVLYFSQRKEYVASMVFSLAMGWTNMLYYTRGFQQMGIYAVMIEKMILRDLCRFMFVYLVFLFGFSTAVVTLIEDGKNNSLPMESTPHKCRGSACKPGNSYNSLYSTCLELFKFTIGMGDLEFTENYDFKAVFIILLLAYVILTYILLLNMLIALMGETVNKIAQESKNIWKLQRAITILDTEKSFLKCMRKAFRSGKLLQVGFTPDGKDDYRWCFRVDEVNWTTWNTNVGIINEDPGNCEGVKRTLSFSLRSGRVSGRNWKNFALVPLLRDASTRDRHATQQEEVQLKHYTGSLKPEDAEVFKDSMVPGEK

Row | Compound | pEC50 [1] | pEC50 [2] | Drug metabolism [3] [nmol/g] | Drug metabolism [4] [nmol/g] | Activity [7] | Activity [8] | Drug metabolism [9] [pmol] | Drug metabolism [10] [pmol] | further results
1 | CCCCC/C=C\C/C=C\C/C=C\C/C=C\CCCC(=O)Nc1ccc(OC)c(O)c1 | 8.50 | 7.20 |  |  |  |  |  |  | 
2 | COc1cc(CN)ccc1O |  |  | 2.5 | 0.01 | Non-Toxic | Non-Toxic |  |  | Drug metabolism [5]: 40 pmol; Drug metabolism [6]: Metabolite_Notdetected
3 | CCCCC/C=C\C/C=C\C/C=C\C/C=C\CCCC(=O)Nc1ccc(O)c(OC)c1 | 8.90 | 7.80 |  |  |  |  |  |  | 
4 | COc1ccc(N)cc1O |  |  | 3 | 0.06 | Non-Toxic | Non-Toxic | 283 | 42 | Activity [11]: Dose-dependent effect; Activity [12]: Dose-dependent effect; Activity [13]: Non-Toxic; Activity [14]: inactive; Activity [15]: inactive; Activity [16]: Active; Activity [17]: Active
5 | NCc1ccc2[nH]ncc2c1 |  |  | 2.5 | 0.04 |  |  | 58 | 58 | 

— ChEMBL document CHEMBL4732106, “Paracetamol analogues conjugated by FAAH induce TRPV1-mediated antinociception without causing acute liver toxicity” (Eur J Med Chem, 2021)
